From ChEMBL document CHEMBL1123677, “Structure-activity studies of 5-[[4-(4,5-dihydro-2-oxazolyl) phenoxy]alkyl]-3-methylisoxazoles: inhibitors of picornavirus uncoating” (J Med Chem, 1987)
Values after ≈ are worked out from the molar mass of the structure shown.

Columns and labels:
[1] = tested on: rhinovirus A15; test: Expanded antirhinoviral activity against the rhinovirus serotype 15; assay type: functional; conditions: Rhinovirus A
Summary of the method: (§1)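 Selected compounds were tested across a 15-serotype rhinovirus panel: the five secondary serotypes plus 10 more. An MIC was recorded for each serotype. MIC80, the concentration inhibiting 80% of serotypes tested, was also derived from this panel.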

[2] = tested on: rhinovirus A2; test: Antiviral activity determined by ability to inhibit the HRV-2( human rhinovirus type -2) virus by plaque reduction assay in vitro; assay type: functional; conditions: Rhinovirus A
Summary of the method: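 Plaque reduction assay against human rhinovirus type 2 (HRV-2), following an earlier reported method. The value is the MIC, the minimum inhibitory concentration.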

[3] = tested on: rhinovirus A1B; test: Expanded antirhinoviral activity against the rhinovirus serotype 1B; assay type: functional, human rhinovirus type 1b; conditions: Rhinovirus A; summary of the method: as §1
[4] = tested on: rhinovirus A67; test: Expanded antirhinoviral activity against the rhinovirus serotype 67; assay type: functional; conditions: Rhinovirus A; summary of the method: as §1
[5] = Partition coefficient (logP); assay type: physicochemical; conditions: octanol/water
[6] = tested on: rhinovirus B86; test: Expanded antirhinoviral activity against the rhinovirus serotype 86; assay type: functional; conditions: Rhinovirus B; summary of the method: as §1
[7] = tested on: Human rhinovirus 1A; test: Expanded antirhinoviral activity against the rhinovirus serotype 1A; assay type: functional; summary of the method: as §1
[8] = tested on: human rhinovirus (15-serotype panel); test: Antirhinovirus activity was determined by the ability to inhibit the growth of 80% of a panel of 15 human rhinovirus serotypes
[9] = tested on: rhinovirus A25; test: Expanded antirhinoviral activity against the rhinovirus serotype 25; assay type: functional; conditions: Rhinovirus A; summary of the method: as §1
[10] = tested on: rhinovirus B6; test: Expanded antirhinoviral activity against the rhinovirus serotype 6; assay type: functional; conditions: Rhinovirus B; summary of the method: as §1
[11] = tested on: rhinovirus A89; test: Expanded antirhinoviral activity against the rhinovirus serotype 89; assay type: functional, human rhinovirus type 89; conditions: Rhinovirus A; summary of the method: as §1
[12] = tested on: rhinovirus A22; test: Expanded antirhinoviral activity against the rhinovirus serotype 22; assay type: functional; conditions: Rhinovirus A; summary of the method: as §1
[13] = tested on: rhinovirus A2; test: Expanded antirhinoviral activity against the rhinovirus serotype 2; assay type: functional, human rhinovirus type 2; conditions: Rhinovirus A; summary of the method: as §1
[14] = tested on: rhinovirus A21; test: Expanded antirhinoviral activity against the rhinovirus serotype 21; assay type: functional; conditions: Rhinovirus A; summary of the method: as §1
[15] = tested on: Human rhinovirus sp.; test: Mean of MIC's was determined for the five types of virus like HRV-2, HRV-1A,HRV-22,HRV-41 and HRV-50; assay type: functional
Summary of the method: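 MIC measured by plaque reduction against HRV-2 first. The value is the mean of the MICs across these five serotypes.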

[16] = tested on: rhinovirus B14; test: Expanded antirhinoviral activity against the rhinovirus serotype 14; assay type: functional, human rhinovirus type 14; conditions: Rhinovirus B; summary of the method: as §1
[17] = tested on: rhinovirus A50; test: Expanded antirhinoviral activity against the rhinovirus serotype 50; assay type: functional; conditions: Rhinovirus A; summary of the method: as §1
[18] = tested on: rhinovirus A2; test: Antirhinovirus activity was assessed and the maximum testable concentration that causes no apparent effects on the cell monolayers was determined against HRV-2 virus in vitro.; assay type: functional, human rhinovirus type 2
[19] = tested on: rhinovirus A41; test: Expanded antirhinoviral activity against the rhinovirus serotype 41; assay type: functional; conditions: Rhinovirus A; summary of the method: as §1
[20] = tested on: rhinovirus A30; test: Expanded antirhinoviral activity against the rhinovirus serotype 30; assay type: functional; conditions: Rhinovirus A; summary of the method: as §1

Molecule `Cc1cc(CCCCCOc2ccc(C3=NCCO3)cc2[N+](=O)[O-])on1` has an MIC [1] of 0.3 µM (≈ 0.108 µg/mL), an MIC [2] of 0.04 µM (≈ 0.0144 µg/mL) and an MIC [3] of 0.2 µM (≈ 0.0719 µg/mL). For the same molecule, the MIC [4] was 0.2 µM (≈ 0.0719 µg/mL), the logP [5] was 3.49 and the MIC [6] was 2 µM (≈ 0.719 µg/mL). It also gave an MIC [7] of 0.9 µM (≈ 0.323 µg/mL), an MIC80 [8] of 1.8 µM (≈ 0.647 µg/mL) and an MIC [9] of 1.9 µM (≈ 0.683 µg/mL). The MIC [10] was 1.6 µM (≈ 0.575 µg/mL), the MIC [11] was 0.06 µM (≈ 0.0216 µg/mL) and the MIC [12] was 0.1 µM (≈ 0.0359 µg/mL). It also gave an MIC [13] of 0.06 µM (≈ 0.0216 µg/mL), an MIC [14] of 0.06 µM (≈ 0.0216 µg/mL) and an MIC [15] of 0.7 µM (≈ 0.252 µg/mL). For the same molecule, the MIC [16] was 1.8 µM (≈ 0.647 µg/mL), the MIC [17] was 0.2 µM (≈ 0.0719 µg/mL) and the MTL [18] was 3.9 µM. The MIC [19] was 2 µM (≈ 0.719 µg/mL) and the MIC [20] was 0.1 µM (≈ 0.0359 µg/mL).
